Data: ChEMBL document CHEMBL4266061, “Discovery of 4-Azaindole Inhibitors of TGFβRI as Immuno-oncology Agents” (ACS Med Chem Lett, 2018)

How the values were obtained:
[1] = Tmax in Balb/C mouse at 50 mg/kg, po bid; type: ADME, organism-based; conditions: in vivo
Method in brief: (§1)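 Compound given orally to mice. Plasma levels were followed over time, and Cmax, Tmax and AUC0–24 were taken from the plasma concentration–time profile.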

[2] = Fraction unbound in mouse plasma; type: ADME, cell-free
[3] = Metabolic stability in mouse liver microsomes assessed as parent compound remaining; type: ADME, microsome
[4] = Fraction unbound in human plasma; type: ADME, cell-free
[5] = AUC (0 to 24 hrs) in Balb/C mouse at 50 mg/kg, po bid; type: ADME, organism-based; design: time < 24 hr, dose 50 mg/kg, route oral; conditions: in vivo; method in brief: as §1
[6] = Metabolic stability in human liver microsomes assessed as parent compound remaining; type: ADME, microsome
[7] = Metabolic stability in rat liver microsomes assessed as parent compound remaining; type: ADME, microsome
[8] = Cmax in Balb/C mouse at 50 mg/kg, po bid; type: ADME, organism-based; design: dose 50 mg/kg, route oral; conditions: in vivo; method in brief: as §1
[9] = Fraction unbound in rat plasma; type: ADME, cell-free
[10] = AUC (0 to 24 hrs) in Balb/C mouse at 10 mg/kg, po qd; type: ADME, organism-based; design: time < 24 hr, dose 10 mg/kg, route oral; conditions: in vivo; method in brief: as §1
Mus musculus = test: Toxicity in C57/BL6 mouse xenografted with mouse MC38 cells assessed as body weight loss at 25 to 50 mg/kg, po qd for 28 days measured twice weekly; type: organism-based; conditions: in vivo, 672 h
Method in brief: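 Nine C57/BL6 mice per group were injected subcutaneously with 1 × 10^6 MC38 cells. Tumors were measured on day 6, then mice were randomized. Compound was given orally every day for 28 days, alone or with anti-PD-1 antibody (IP every 4 days, three doses). Tumor volumes were measured twice weekly, and body weight loss (>5%) was monitored.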

[11] = Tmax in Balb/C mouse at 10 mg/kg, po qd; type: ADME, organism-based; conditions: in vivo; method in brief: as §1
[12] = Cmax in Balb/C mouse at 10 mg/kg, po qd; type: ADME, organism-based; design: dose 10 mg/kg, route oral; conditions: in vivo; method in brief: as §1

Structure (SMILES) | Tmax [1] | fraction unbound [2] | Stability [3] | fraction unbound [4] | AUC at 24 h [5] | Stability [6] | Stability [7] | Cmax [8] | fraction unbound [9] | AUC at 24 h [10] | Activity (Mus musculus) | Tmax [11] | Cmax [12]
CC(=O)Nc1cc(-c2[nH]c3cccnc3c2-c2cccc(C(F)F)n2)ccn1 | 1 h | 0.05 | 66% | 0.09 | 14.1 µM·h | 60% | 85% | 7.4 µM | 0.18 | – | – | – | –
[2H]C([2H])([2H])Oc1ccc(-c2c(-c3ccnc(NC(C)=O)c3)[nH]c3cccnc23)nc1 | – | 0.12 | 74% | 0.24 | – | 96% | 89% | – | 0.25 | 19.5 µM·h | < 5% | 1 h | 5.3 µM
